The text below walks through data of ChEMBL document CHEMBL1133520, “Design, synthesis, and biological evaluation of potent and selective amidino bicyclic factor Xa inhibitors” (J Med Chem, 2000).

One data set deals with Prothrombin (Homo sapiens, UniProt P00734). In words: Binding affinity against human thrombin. A digest of the protocol:
(§1)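 Human purified enzymes in 0.1 M sodium phosphate, 0.2 M NaCl, 0.5% PEG 6000, pH 7.4. Inhibitor at 0.00316–10 μM in 8 half-log steps. Substrate S2222 for fXa and trypsin, S2366 for thrombin. Hydrolysis rate read at 405 nm over 30 min, with uninhibited controls. Ki calculated from % activity, Km and substrate concentration. Run in duplicate against internal standards.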

A further data set deals with Serine protease 1 (Homo sapiens, UniProt P07477). Put plainly: Binding affinity against human trypsin. A digest of the protocol:
as §1

The target in data set [1] is Coagulation factor X (Homo sapiens, UniProt P00742). In words: Binding affinity against human coagulation factor X.
Coagulation factor X (Homo sapiens, UniProt P00742), sequence (P00742 41-179 limits assumed): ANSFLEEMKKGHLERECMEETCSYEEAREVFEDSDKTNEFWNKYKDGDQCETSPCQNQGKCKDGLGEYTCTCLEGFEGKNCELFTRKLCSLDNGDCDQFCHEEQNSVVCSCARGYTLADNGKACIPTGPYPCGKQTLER
Coagulation factor X (Homo sapiens, UniProt P00742), sequence (P00742 235-488 limits assumed): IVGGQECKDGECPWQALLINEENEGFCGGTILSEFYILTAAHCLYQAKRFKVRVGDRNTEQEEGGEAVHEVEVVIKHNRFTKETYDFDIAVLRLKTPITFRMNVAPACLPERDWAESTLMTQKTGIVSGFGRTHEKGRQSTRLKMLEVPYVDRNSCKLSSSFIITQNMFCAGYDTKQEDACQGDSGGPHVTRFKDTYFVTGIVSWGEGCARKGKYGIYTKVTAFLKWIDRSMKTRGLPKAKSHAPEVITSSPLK
Data set [2] can be described thus: plasma clearance in dog. It counts as ADME, organism-based, Canis lupus familiaris. A digest of the protocol: (§2)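 Given intravenously (rabbit: 10 mg/kg/h infusion over 60 min; dog: iv). Plasma protein-precipitated with acetonitrile; quantitation limit 5 nM. Noncompartmental fit. Half-life by nonlinear regression, AUC by trapezoidal rule. Clearance = dose/AUC0→∞. Vdss = Cl × MRT, with MRT = AUMC/AUC.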

A short description of data set [3]: Cmax values of the compound. The data set is classed as ADME, organism-based. Conditions: in vivo. A digest of the protocol:
as §2

The nature of data set [4]: Distribution volume at steady state in dog. The data set is classed as ADME, organism-based, Canis lupus familiaris. Particulars: in vivo, read-out: Vdss. Summed up: as §2
The nature of data set [5]: (§3) Half life period of the compound. It counts as ADME. A digest of the protocol: as §2
The species entered for data set [6] is Oryctolagus cuniculus. Put plainly: Tested for inhibition of thrombus formation using arterio-venous shunt device in rabbit. It counts as functional. A digest of the protocol: (§4)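 Rabbit arteriovenous shunt containing silk thread; blood circulated 40 min, then the thread and thrombus were weighed. Compound or saline vehicle infused iv via jugular vein from 1 h before circulation through the end (100 min total). Percent inhibition of thrombus weight per treatment group; ID50 estimated by linear regression.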

Data set [7] addresses T1, Coagulation factor X (Oryctolagus cuniculus, UniProt O19045).
T1 sequence (O19045 whole entry): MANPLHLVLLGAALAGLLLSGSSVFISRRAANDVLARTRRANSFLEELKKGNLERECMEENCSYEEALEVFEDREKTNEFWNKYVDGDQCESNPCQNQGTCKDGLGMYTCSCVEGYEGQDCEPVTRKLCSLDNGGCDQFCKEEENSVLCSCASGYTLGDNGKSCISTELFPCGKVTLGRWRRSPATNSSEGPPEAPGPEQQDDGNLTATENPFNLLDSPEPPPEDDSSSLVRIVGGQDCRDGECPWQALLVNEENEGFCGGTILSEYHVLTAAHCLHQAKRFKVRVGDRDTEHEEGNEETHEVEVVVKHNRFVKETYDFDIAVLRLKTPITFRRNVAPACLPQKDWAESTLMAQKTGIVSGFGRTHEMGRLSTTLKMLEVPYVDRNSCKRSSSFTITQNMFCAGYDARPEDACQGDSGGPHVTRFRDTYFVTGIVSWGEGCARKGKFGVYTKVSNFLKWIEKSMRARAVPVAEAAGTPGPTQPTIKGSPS
Put plainly: Binding affinity against fXa from rabbit purified enzyme.

Data set [8] in a line: as §3. The data set is classed as ADME. Summed up:
as §2
This is another data set of the same source.

Data set [9] has as its target T1, Coagulation factor X. Put plainly: Binding affinity against Coagulation factor X from rabbit purified enzyme.
In data set [10] the test system is Oryctolagus cuniculus. In words: Tested for inhibition of thrombus formation using arterio-venous shunt device in rabbit at 0.008-1 mg/kg/h. It counts as functional. A digest of the protocol:
as §4

Data set [11] is filed under the species Oryctolagus cuniculus. Put plainly: Distribution volume at steady state in rabbit. Conditions: in vivo, read-out: Vdss.
Data set [12] in a line: plasma clearance in rabbit.

Several values for one entry are separate records, joined by “and”; a condition that tells them apart may be missing. Equal values may be shown once. Where only a bound is given, the exact number is not on record here.

Serine protease 1, sequence (P07477 whole entry): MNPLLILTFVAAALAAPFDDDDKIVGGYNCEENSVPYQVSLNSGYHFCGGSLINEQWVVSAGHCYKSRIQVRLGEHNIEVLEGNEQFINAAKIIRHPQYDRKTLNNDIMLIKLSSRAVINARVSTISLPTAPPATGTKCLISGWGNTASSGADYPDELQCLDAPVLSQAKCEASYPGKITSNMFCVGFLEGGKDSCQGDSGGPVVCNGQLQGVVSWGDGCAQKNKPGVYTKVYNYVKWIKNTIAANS

As for `N=C(N)c1ccc2cnn(CC(=O)Nc3ccc(-c4ccccc4S(N)(=O)=O)cn3)c2c1`, the figures for the Ki on Prothrombin, on Serine protease 1 and on Coagulation factor X [1] were 6800 nM, 41 nM and 3.1 nM, respectively.

`N=C(N)c1ccc2[nH]cc(CC(=O)Nc3ccc(-c4ccccc4S(N)(=O)=O)cc3F)c2c1` gave a clearance in [2] of 18.3 mL/min/kg. In addition, the Ki on Prothrombin is 2100 nM; on Serine protease 1 it was 270 nM; at Coagulation factor X [1], 3.1 nM. Further, the peak level in data set [3] (Cmax) was 1630 nM. In addition, in data set [4], the Vd amounted to 0.87 L/kg. Besides, the half-life in data set [5] is 2.5 h.

With `N=C(N)c1ccc2c(c1)ncn2CC(=O)c1ccc(-c2ccccc2)cc1`, the Ki at Prothrombin was more than 21000 nM.

Take `CCOC(=O)C(CCc1ccc(C(=N)N)cc1)Cn1cnc2ccc(C(=N)N)cc21` (stereo not drawn): the inhibition constant (Ki) was more than 21000 nM at Prothrombin and 11900 nM at Coagulation factor X [1].

On to `N=C(N)c1ccc2[nH]cc(CC(=O)Nc3ccc(-c4ccccc4S(N)(=O)=O)cc3)c2c1`, for which the ID50 in the data set listed under Oryctolagus cuniculus [6] stood at 1.7 µM/h/kg. The same compound had a clearance in [2] of 20.3 mL/min/kg. Moreover, the inhibition constant (Ki) is 1600 nM and 900 nM on Prothrombin; 160 nM at Serine protease 1; 6 nM at Coagulation factor X [7]. The Cmax in [3] is 1510 nM and 8700 nM. Also, the Vd in data set [4] worked out at 0.38 L/kg. Moreover, the half-life was 0.79 h in data set [5] and 1.22 h in data set [8].

`N=C(N)c1ccc2[nH]cc(CC(=O)Nc3ccc(-c4ccccc4S(N)(=O)=O)cc3Cl)c2c1` came in with an ID50 in the data set listed under Oryctolagus cuniculus [6] of 0.35 µM/h/kg. Moreover, the clearance in data set [2] is 50 mL/min/kg. Also, the Ki on Prothrombin amounted to 500 nM; on Serine protease 1, 140 nM; at Coagulation factor X [9], 0.79 nM; on Coagulation factor X [1], 0.7 nM. Moreover, in data set [3], the highest level (Cmax) was 650 nM. In addition, the Vd in data set [4] came out at 2.01 L/kg. Further, in data set [5], the half-life was 1.75 h.

Turning to `Cc1cc(-c2ccccc2S(N)(=O)=O)ccc1NC(=O)Cc1c[nH]c2ccc(C(=N)N)cc12`, the Ki came out at 1000 nM at Prothrombin, 340 nM at Serine protease 1 and 2.3 nM on Coagulation factor X [1].

As for `CN(C(=O)Cc1c[nH]c2ccc(C(=N)N)cc12)c1ccc(-c2ccccc2S(N)(=O)=O)cc1`, the Ki at Prothrombin came to 14000 nM; on Serine protease 1, 600 nM; on Coagulation factor X [1], 41 nM.

As to `N=C(N)c1ccc2[nH]cc(CC(=O)Nc3ccc(-c4ccccc4S(N)(=O)=O)cn3)c2c1`, the ID50 in the data set filed under Oryctolagus cuniculus [6] was 0.3 µM/h/kg. Further, in data set [2], the clearance is 61.7 mL/min/kg. Also, the Ki at Prothrombin is 2100 nM; at Serine protease 1, 150 nM; on Coagulation factor X [9], 0.93 nM; on Coagulation factor X [1], 0.92 nM and 0.44 nM. The concentration in data set [3] peaked (Cmax) at 2200 nM. Besides, the Vd in [4] is 1.9 L/kg. This compound had a half-life in data set [5] of 0.4 h.

Turning to `CNS(=O)(=O)c1ccccc1-c1ccc(NC(=O)Cc2c[nH]c3ccc(C(=N)N)cc23)cc1`, the Ki at Prothrombin stood at 900 nM; on Serine protease 1, 120 nM; on Coagulation factor X [1] it was 3.4 nM.

As for `CN(C)S(=O)(=O)c1ccccc1-c1ccc(NC(=O)Cc2c[nH]c3ccc(C(=N)N)cc23)cc1`, the inhibition constant (Ki) on Prothrombin stood at 1700 nM; on Serine protease 1 it was 390 nM; at Coagulation factor X [1], 7 nM.

For the compound `CCOC(=O)C(CCc1ccc(C(=N)N)cc1)Cn1cnc2cc(C(=N)N)ccc21` (stereo not drawn), the Ki was more than 21000 nM on Prothrombin and 2200 nM on Coagulation factor X [1].

Consider `N=C(N)c1ccc2ncn(CC(=O)c3ccc(-c4ccccc4S(N)(=O)=O)cc3)c2c1`, for which the Ki on Prothrombin came out at 2800 nM; at Serine protease 1, 300 nM; on Coagulation factor X [1], 240 nM.

With `CCOC(=O)C(CCc1cccc(C(=N)N)c1)Cn1cnc2cc(C(=N)N)ccc21` (stereo not drawn), the Ki is 2000 nM at Prothrombin and 220 nM at Serine protease 1.

Regarding `N=C(N)c1ccc2c(c1)ncn2CC(=O)Nc1ccc(-c2ccccc2)cc1`, the Ki on Prothrombin was 12500 nM; on Serine protease 1, more than 2500 nM; on Coagulation factor X [1], 3900 nM.

Regarding `N=C(N)c1ccc2c(c1)ncn2CC(=O)Nc1ccc(-c2ccccc2S(N)(=O)=O)cc1`, the inhibitory constant (Ki) was 2700 nM at Prothrombin, 130 nM at Serine protease 1 and 400 nM on Coagulation factor X [1].

With `N=C(N)c1ccc2[nH]cc(CC(=O)Nc3ccc(-c4ccccc4S(N)(=O)=O)cc3Br)c2c1`, the clearance in data set [2] is 22.3 mL/min/kg. Besides, the Ki was 200 nM on Prothrombin, 120 nM on Serine protease 1, 0.9 nM on Coagulation factor X [9] and 0.32 nM at Coagulation factor X [1]. The Cmax in data set [3] came out at 1430 nM. Besides, in the data set on Oryctolagus cuniculus [10], the ID50 stood at 0.14 µM/h/kg. Besides, the Vd in data set [4] came out at 0.67 L/kg. For the same compound, the half-life in [5] is 1.8 h.

Turning to `CCOC(=O)C(CCc1cccc(C(=N)N)c1)Cn1cnc2ccc(C(=N)N)cc21` (stereo not drawn), the values for the Ki on Prothrombin, on Serine protease 1 and on Coagulation factor X [1] were 1900 nM, 820 nM and 700 nM, respectively.

On to `N=C(N)c1ccc2[nH]cc(CC(=O)Nc3ccc(-c4ccccc4S(N)(=O)=O)cc3I)c2c1`, for which the Ki on Prothrombin came to 200 nM; on Serine protease 1, 240 nM; at Coagulation factor X [1] it was 0.6 nM.

For the compound `Cn1cc(CC(=O)Nc2ccc(-c3ccccc3S(N)(=O)=O)cn2)c2cc(C(=N)N)ccc21`, the inhibition constant (Ki) was 21000 nM on Prothrombin, 1500 nM at Serine protease 1 and 89 nM on Coagulation factor X [1].

As to `CCNS(=O)(=O)c1ccccc1-c1ccc(NC(=O)Cc2c[nH]c3ccc(C(=N)N)cc23)cc1`, the Ki at Prothrombin amounted to 800 nM; at Serine protease 1, 160 nM; on Coagulation factor X [1], 4.1 nM.

On to `CCCNS(=O)(=O)c1ccccc1-c1ccc(NC(=O)Cc2c[nH]c3ccc(C(=N)N)cc23)cc1`, for which the Ki on Prothrombin stood at 400 nM; at Serine protease 1, 180 nM; at Coagulation factor X [1], 8 nM.

With `N=C(N)c1ccc2ncn(CC(=O)Nc3ccc(-c4ccccc4S(N)(=O)=O)cc3)c2c1`, the results for the Ki on Prothrombin, on Serine protease 1 and at Coagulation factor X [1] were 2200 nM, 47 nM and 2.4 nM, respectively. This compound also registered a Cmax in [3] of 3850 nM. Besides, in the data set listed under Oryctolagus cuniculus [11], the Vd is 3.04 L/kg. The clearance in data set [12] was 73.3 mL/min/kg. The half-life in [8] is 0.96 h.

In the case of `N=C(N)c1ccc2ncn(CC(=O)c3ccc(-c4ccccc4)cc3)c2c1`, the Ki is 1200 nM on Prothrombin, 320 nM on Serine protease 1 and 120 nM at Coagulation factor X [1].

Turning to `N=C(N)c1ccc2ncn(CC(=O)Nc3ccc(-c4ccccc4)cc3)c2c1`, the inhibition constant Ki stood at 4700 nM at Prothrombin, 480 nM on Serine protease 1 and 220 nM at Coagulation factor X [1].

Consider `N=C(N)c1ccc2c(c1)C(CC(=O)Nc1ccc(-c3ccccc3S(N)(=O)=O)cc1)CN2` (single isomer, unassigned; (+)), for which the Ki is 1500 nM at Prothrombin, 140 nM at Serine protease 1 and 0.71 nM at Coagulation factor X [1].

Turning to `N=C(N)c1ccc2c(c1)C(CC(=O)Nc1ccc(-c3ccccc3S(N)(=O)=O)cc1)CN2` (single isomer, unassigned; (-)), the Ki was 17000 nM at Prothrombin, 400 nM at Serine protease 1 and 52 nM on Coagulation factor X [1].

In general, Ki refers to the equilibrium dissociation constant of an inhibitor or competing ligand from its target. A higher Ki goes with lower affinity. The clearance is a measure of how efficiently the substance is removed, as volume per time. A high value points to efficient removal. Usually Cmax stands for the highest concentration seen after dosing. A word on the half-life: it is how long it takes for the measured level to halve. A lower half-life goes with fast loss.
